The target in one assay is Mu-type opioid receptor (Rattus norvegicus, UniProt P33535). The assay is described as follows: Displacement of [3H]DAMGO from mu opioid receptor in rat brain membrane. The format is cell membranes. A digest of the protocol: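 Wistar rat brain membranes (cerebellum removed) in 50 mM Tris–HCl, pH 7.4. [³H]DAMGO at 0.5 nM with varying peptide concentrations for 1 h at 25 °C in a rotating incubator. Stopped by vacuum filtration through GF/C filters, washed three times with ice-cold buffer, then scintillation counted. Nonspecific binding taken with naloxone. Duplicates, repeated at least three times; Ki derived.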
Chain of Mu-type opioid receptor (P33535 whole entry): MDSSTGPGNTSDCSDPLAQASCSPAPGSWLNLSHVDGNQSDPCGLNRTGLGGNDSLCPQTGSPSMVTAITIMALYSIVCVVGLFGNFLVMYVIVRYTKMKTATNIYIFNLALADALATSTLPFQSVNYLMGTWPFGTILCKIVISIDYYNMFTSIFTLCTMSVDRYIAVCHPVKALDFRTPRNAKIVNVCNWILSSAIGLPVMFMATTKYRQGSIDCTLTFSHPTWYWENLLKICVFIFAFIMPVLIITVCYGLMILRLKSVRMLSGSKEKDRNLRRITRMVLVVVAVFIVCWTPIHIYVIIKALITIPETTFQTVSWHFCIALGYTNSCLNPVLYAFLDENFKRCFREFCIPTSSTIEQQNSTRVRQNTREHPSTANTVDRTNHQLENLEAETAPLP
In general terms: Displacement assays read how much labelled ligand stays bound in the presence of the test substance.

The target in assay [1] is Delta-type opioid receptor (Rattus norvegicus, UniProt P33533). Nature of the assay: Displacement of [3H]DPDPE from delta opioid receptor in rat brain membrane. The format is cell membranes. The method in brief:
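Wistar rat brain membranes (cerebellum removed) in 50 mM Tris–HCl, pH 7.4. [³H]DPDPE at 1 nM with varying peptide concentrations for 3 h at 25 °C in a rotating incubator. GF/C vacuum filtration, three ice-cold buffer washes, scintillation counting. Naloxone defined nonspecific binding. Duplicates, repeated at least three times; Ki calculated.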

For another assay, the species on record is Rattus norvegicus. Nature of the assay: Selectivity ratio of Ki for delta opioid receptor to Ki for mu opioid receptor in rat brain membrane. Type of assay: cell membranes.
A further assay concerns the target Mu-opioid receptor (Cavia porcellus, UniProt Q8CGM4). The assay is described as follows: Agonist activity at mu opioid receptor in guinea pig ileum assessed as inhibition of electrically-stimulated contraction. The format is functional, tissue-based. The method in brief: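 Guinea pig ileum in a 10-ml bath of Krebs–Henseleit solution at 37 °C, aerated with 95% O₂/5% CO₂. Twitches evoked by 0.1-Hz, 50-V, 0.5-ms rectangular pulses; isometric recording. […] Arithmetic mean of five to eight measurements.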

A short description of assay [2]: Selectivity ratio of IC50 for guinea pig ileum to IC50 for mouse vas deferens assay. The format is tissue-based.
For assay [3], the target named is Delta-type opioid receptor (Mus musculus, UniProt P32300). The assay is described as follows: Agonist activity at delta opioid receptor in mouse vas deferens assessed as inhibition of electrically-stimulated contraction. The format is functional, tissue-based. A digest of the protocol: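 Mouse vas deferens held at 36 °C in aerated (95% O₂/5% CO₂) Krebs–Henseleit, 10-ml bath. Pulse pairs (1-ms width, 100 ms apart, 9 V/cm supramaximal) repeated every 10 s; isometric twitch recording.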
Chain of Delta-type opioid receptor (Mus musculus, UniProt P32300) (P32300 whole entry): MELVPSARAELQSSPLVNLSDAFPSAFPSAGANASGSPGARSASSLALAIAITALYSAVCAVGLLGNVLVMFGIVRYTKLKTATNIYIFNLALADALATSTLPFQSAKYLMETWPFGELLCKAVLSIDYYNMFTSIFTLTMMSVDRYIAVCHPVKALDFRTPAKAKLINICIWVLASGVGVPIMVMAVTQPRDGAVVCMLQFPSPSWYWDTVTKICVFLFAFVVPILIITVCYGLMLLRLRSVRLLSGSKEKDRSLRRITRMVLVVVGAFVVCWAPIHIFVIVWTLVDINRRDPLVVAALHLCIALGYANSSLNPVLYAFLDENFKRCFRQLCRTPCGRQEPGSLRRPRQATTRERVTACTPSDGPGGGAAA

These results are taken from ChEMBL document CHEMBL1150405, “Structure-activity study of endomorphin-2 analogs with C-terminal modifications by NMR spectroscopy and molecular modeling” (Bioorg Med Chem, 2008).

The term Ki denotes the dissociation constant of the complex between target and ligand, obtained from inhibition or displacement. Higher therefore signals weaker binding. What is called IC50 is the concentration at which inhibition is half-maximal.

Chain of Mu-opioid receptor (Q8CGM4 whole entry): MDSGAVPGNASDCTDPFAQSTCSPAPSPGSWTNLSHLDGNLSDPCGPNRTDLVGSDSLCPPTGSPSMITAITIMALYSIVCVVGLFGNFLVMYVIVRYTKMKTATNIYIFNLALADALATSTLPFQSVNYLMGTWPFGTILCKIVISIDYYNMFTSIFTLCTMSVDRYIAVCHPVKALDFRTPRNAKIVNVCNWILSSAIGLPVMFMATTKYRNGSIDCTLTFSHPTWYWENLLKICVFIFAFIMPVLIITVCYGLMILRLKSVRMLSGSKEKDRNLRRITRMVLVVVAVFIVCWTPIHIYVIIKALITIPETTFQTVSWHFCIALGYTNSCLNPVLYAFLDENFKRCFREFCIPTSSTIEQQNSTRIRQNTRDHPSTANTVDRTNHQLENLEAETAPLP
Chain of Delta-type opioid receptor (Rattus norvegicus, UniProt P33533) (P33533 whole entry): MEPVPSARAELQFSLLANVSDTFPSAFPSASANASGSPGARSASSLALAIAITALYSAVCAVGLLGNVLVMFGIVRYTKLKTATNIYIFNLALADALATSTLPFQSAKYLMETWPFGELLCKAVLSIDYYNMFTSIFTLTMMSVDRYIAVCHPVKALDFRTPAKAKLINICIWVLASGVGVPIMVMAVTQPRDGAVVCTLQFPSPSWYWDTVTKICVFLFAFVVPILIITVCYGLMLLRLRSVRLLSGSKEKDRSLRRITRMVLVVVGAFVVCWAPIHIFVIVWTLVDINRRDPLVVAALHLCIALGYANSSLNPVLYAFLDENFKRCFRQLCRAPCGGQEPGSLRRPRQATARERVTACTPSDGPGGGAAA

On to `NNC(=O)[C@H](Cc1ccccc1)NC(=O)[C@H](Cc1ccccc1)NC(=O)[C@@H]1CCCN1C(=O)[C@@H](N)Cc1ccc(O)cc1`, for which the inhibition constant (Ki) was 9.35 nM on Mu-type opioid receptor and more than 10000 nM in assay [1]. Also, in the assay listed under Rattus norvegicus, the Ratio Ki was more than 1070. The IC50 on Mu-opioid receptor was 132 nM. Further, in assay [2], the IC50 ratio (guinea pig ileum / mouse vas deferens) amounted to 0.71.
With `N[C@@H](Cc1ccc(O)cc1)C(=O)N1CCC[C@H]1C(=O)N[C@@H](Cc1ccccc1)C(=O)N[C@H](CO)Cc1ccccc1`, the Ki is 6.34 nM at Mu-type opioid receptor and more than 10000 nM in assay [1]. Moreover, the Ratio Ki in the assay listed under Rattus norvegicus is more than 1580. The IC50 was determined as 29.3 nM on Mu-opioid receptor and 29.2 nM in assay [3]. Also, the IC50 ratio (guinea pig ileum / mouse vas deferens) in assay [2] was 1.
In the case of `COC(=O)[C@H](Cc1ccccc1)NC(=O)[C@H](Cc1ccccc1)NC(=O)[C@@H]1CCCN1C(=O)[C@@H](N)Cc1ccc(O)cc1`, the values for the Ki (on Mu-type opioid receptor; in assay [1]) were 9.07 nM and more than 10000 nM, respectively. For the same compound, the Ratio Ki in the assay filed under Rattus norvegicus is more than 1100. For the same compound, the IC50 at Mu-opioid receptor was 42.1 nM. Besides, in assay [2], the IC50 ratio (guinea pig ileum / mouse vas deferens) came out at 1.1.
Take `CN(C)C(=O)[C@H](Cc1ccccc1)NC(=O)[C@H](Cc1ccccc1)NC(=O)[C@@H]1CCCN1C(=O)[C@@H](N)Cc1ccc(O)cc1`: the Ki on Mu-type opioid receptor was 273 nM; in assay [1], more than 10000 nM. Besides, in the assay listed under Rattus norvegicus, the Ratio Ki is more than 36.7. Besides, the IC50 at Mu-opioid receptor was determined as 1810 nM; in assay [3], 2720 nM. Also, in assay [2], the IC50 ratio (guinea pig ileum / mouse vas deferens) stood at 0.66.
Take `CC(C)(C)OC(=O)[C@H](Cc1ccccc1)NC(=O)[C@H](Cc1ccccc1)NC(=O)[C@@H]1CCCN1C(=O)[C@@H](N)Cc1ccc(O)cc1`: the Ki was 50.3 nM at Mu-type opioid receptor and 247 nM in assay [1]. For the same compound, in the assay filed under Rattus norvegicus, the Ratio Ki was 4.9. For the same compound, the IC50 on Mu-opioid receptor came to 3000 nM; in assay [3], 74.1 nM. Also, the IC50 ratio (guinea pig ileum / mouse vas deferens) in assay [2] stood at 40.5.
As to `CCOC(=O)[C@H](Cc1ccccc1)NC(=O)[C@H](Cc1ccccc1)NC(=O)[C@@H]1CCCN1C(=O)[C@@H](N)Cc1ccc(O)cc1`, the values for the Ki (at Mu-type opioid receptor; in assay [1]) were 15 nM and 2940 nM, respectively. For the same compound, in the assay listed under Rattus norvegicus, the Ratio Ki was determined as 196. Besides, the half-inhibitory concentration (IC50) on Mu-opioid receptor turned out to be 64.4 nM; in assay [3], 63.7 nM. Besides, the IC50 ratio (guinea pig ileum / mouse vas deferens) in assay [2] came out at 1.
With `CNC(=O)[C@H](Cc1ccccc1)NC(=O)[C@H](Cc1ccccc1)NC(=O)[C@@H]1CCCN1C(=O)[C@@H](N)Cc1ccc(O)cc1`, the Ki on Mu-type opioid receptor was 29.2 nM; in assay [1], 8470 nM. For the same compound, the Ratio Ki in the assay filed under Rattus norvegicus amounted to 290. The results for the IC50 (at Mu-opioid receptor; in assay [3]) were 136 nM and 54.6 nM, respectively. Moreover, the IC50 ratio (guinea pig ileum / mouse vas deferens) in assay [2] amounted to 2.5.
